As usually defined, the inhibition is the drop in the measured response relative to a control, in per cent.

Experimental findings from ChEMBL document CHEMBL4043283, “Discovery and Preclinical Development of IIIM-290, an Orally Active Potent Cyclin-Dependent Kinase Inhibitor” (J Med Chem, 2018) are described below.

In assay [1] the target is CDK2/Cyclin A2 (Homo sapiens) (UniProt P24941+P20248). The assay is described as follows: Inhibition of CDK2/cyclin A (unknown origin) at 0.5 uM using histone H1 as substrate after 30 mins in presence of [33P]-gamma-ATP by filter binding assay relative to control. The class given is protein-complex assay.
Assay [2] has as its target CDK9/cyclin T1 (Homo sapiens) (UniProt O60563+P50750). The assay is described as follows: Inhibition of CDK9/cyclin T1 (unknown origin) at 0.5 uM using YSPTSPSYSPTSPSYSPTSPKKK as substrate after 30 mins in presence of [33P]-gamma-ATP by filter binding assay relative to control. The class given is protein-complex assay.
Assay [3] deals with HL-60. The assay is described as follows: Growth inhibition of human HL60 cells at 10 uM after 48 hrs by MTT assay relative to control. The class given is functional. The settings on record: HL-60, 48 h, read-out: GI. In outline:
(§1)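 Single-concentration primary screen at 10 μM by MTT assay. Cells were NCI-sourced cancer lines grown in appropriate medium at 37 °C, 95% humidity, 5% CO2. Growth inhibition is expressed relative to control.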
Background: Tetrazolium dyes change colour on reduction, which living cells bring about.

Assay [4] concerns PC-3. The assay is described as follows: Growth inhibition of human PC3 cells at 10 uM after 48 hrs by MTT assay relative to control. The class given is functional. To be noted: PC-3, 48 h, read-out: GI. In outline:
as §1

The test system of assay [5] is MIA PaCa-2. The assay is described as follows: Growth inhibition of human MIAPaCa2 cells at 10 uM after 48 hrs by MTT assay relative to control. The class given is functional. The settings on record: MIA PaCa-2, 48 h, read-out: GI. In outline: as §1
Assay [6] relates to MCF7. In words: Growth inhibition of human MCF7 cells at 10 uM after 48 hrs by MTT assay relative to control. The class given is functional. The settings on record: MCF7, 48 h, read-out: GI. In outline:
as §1

In assay [7] the test system is Caco-2. The assay is described as follows: Growth inhibition of human Caco2 cells at 10 uM after 48 hrs by MTT assay relative to control. The class given is functional. To be noted: Caco-2, 48 h, read-out: GI. An outline of the steps:
as §1

Molecules are shown by their SMILES.

For `Cc1cc(=O)c2c(O)c(CN(C(C)C)C(C)C)c(O)c([C@H]3CCN(C)C[C@H]3O)c2o1`, the inhibition in assay [1] was found to be 1%; in assay [2], 12%. Further, the inhibition of growth at 10 µM in assay [3] came to 21%; in assay [4], 0%; in assay [5] it was 11%; in assay [6], 33%; in assay [7], 22%.

`Cc1cc(=O)c2c(O)c(CN3CCCC3)c(O)c([C@H]3CCN(C)C[C@H]3O)c2o1`: the inhibition stood at 7% in assay [1] and 5% in assay [2]. For the same compound, the inhibition of growth at 10 µM came to 38% in assay [3]; 10% in assay [4]; 28% in assay [5]; 12% in assay [6]; 22% in assay [7].

With `CCOc1ccc(Br)c(C(O)c2c(C)oc3c([C@H]4CCN(C)C[C@H]4O)c(O)cc(O)c3c2=O)c1` (some centres undefined), the inhibition in assay [1] is 0%; in assay [2] it was 2%. The inhibition of growth at 10 µM in assay [3] came out at 2%; in assay [4], 0%; in assay [5] it was 4%; in assay [6], 9%; in assay [7], 5%.

As for `Cc1oc2c([C@H]3CCN(C)C[C@H]3O)c(O)cc(O)c2c(=O)c1C(O)c1cccc(Cl)c1` (some centres undefined), the values for the inhibition in assay [1] and in assay [2] were 0% and 4%, respectively. Besides, the inhibition of growth at 10 µM in assay [3] is 22%; in assay [4], 31%; in assay [5] it was 2%; in assay [6], 5%; in assay [7], 4%.

With `Cc1cc(=O)c2c(O)c(CN3CCC(N4CCCCC4)CC3)c(O)c([C@H]3CCN(C)C[C@H]3O)c2o1`, the inhibition in assay [1] amounted to 10%; in assay [2], 5%. For the same compound, the inhibition of growth at 10 µM in assay [3] turned out to be 34%; in assay [4] it was 17%; in assay [5], 23%; in assay [6], 25%; in assay [7] it was 31%.

As for `Cc1cc(=O)c2c(O)c(CN3CCCC3CO)c(O)c([C@H]3CCN(C)C[C@H]3O)c2o1` (some centres undefined), the inhibition was determined as 0% in assay [1] and 5% in assay [2]. In addition, the inhibition of growth at 10 µM in assay [3] came to 33%; in assay [4], 15%; in assay [5], 13%; in assay [6] it was 22%; in assay [7], 19%.

`Cc1oc2c([C@H]3CCN(C)C[C@H]3O)c(O)cc(O)c2c(=O)c1C(O)c1ccc(F)c(Br)c1` (some centres undefined): the inhibition in assay [1] and in assay [2] was 2% throughout. For the same compound, the inhibition of growth at 10 µM in assay [3] was 25%; in assay [4], 72%; in assay [5], 9%; in assay [6], 14%; in assay [7], 6%.

`Cc1cc(=O)c2c(O)cc(OC/C=C/c3ccccc3)c([C@H]3CCN(C)C[C@H]3O)c2o1`: the results for the inhibition in assay [1] and in assay [2] were 7% and 8%, respectively. In addition, the inhibition of growth at 10 µM in assay [3] worked out at 21%; in assay [4], 18%; in assay [5], 11%; in assay [6], 7%; in assay [7] it was 9%.

As to `COc1ccc(COc2cc(O)c3c(=O)cc(C)oc3c2[C@H]2CCN(C)C[C@H]2O)cc1`, the inhibition in assay [1] is 10%; in assay [2], 0%. Besides, the inhibition of growth at 10 µM is 23% in assay [3]; 35% in assay [4]; 15% in assay [5]; 16% in assay [6]; 8% in assay [7].

For the compound `Cc1cc(=O)c2c(O)c(CN3CCC(Cc4ccccc4)CC3)c(O)c([C@H]3CCN(C)C[C@H]3O)c2o1`, the results for the inhibition in assay [1] and in assay [2] were 4% and 0%, respectively. In addition, the inhibition of growth at 10 µM was 28% in assay [3]; 16% in assay [4]; 18% in assay [5]; 17% in assay [6]; 21% in assay [7].

`Cc1oc2c([C@H]3CCN(C)C[C@H]3O)c(O)cc(O)c2c(=O)c1C(O)c1ccc(F)cc1` (some centres undefined): the inhibition in assay [1] and in assay [2] was 13% each time. Besides, the inhibition of growth at 10 µM amounted to 30% in assay [3]; 0% in assay [4]; 17% in assay [5]; 9% in assay [6]; 11% in assay [7].

Take `Cc1oc2c([C@H]3CCN(C)C[C@H]3O)c(O)cc(O)c2c(=O)c1C(O)c1c(F)cccc1Cl` (some centres undefined): the inhibition in assay [1] and in assay [2] was 0% each time. Besides, the inhibition of growth at 10 µM in assay [3] stood at 49%; in assay [4], 0%; in assay [5], 41%; in assay [6] it was 41%; in assay [7], 18%.

In the case of `Cc1oc2c([C@H]3CCN(C)C[C@H]3O)c(O)cc(O)c2c(=O)c1C(O)c1ccc(Cl)cc1` (some centres undefined), the inhibition in assay [1] and in assay [2] was 0% throughout. Also, the inhibition of growth at 10 µM in assay [3] was found to be 2%; in assay [4], 41%; in assay [5], 15%; in assay [6], 6%; in assay [7], 3%.

With `Cc1cc(=O)c2c(O)cc(OCc3ccccc3)c([C@H]3CCN(C)C[C@H]3O)c2o1`, the inhibition in assay [1] was determined as 10%; in assay [2] it was 0%. The inhibition of growth at 10 µM turned out to be 24% in assay [3]; 41% in assay [4]; 14% in assay [5]; 1% in assay [6]; 18% in assay [7].

With `Cc1cc(=O)c2c(O)c(CN3CCC(c4ccccc4)CC3)c(O)c([C@H]3CCN(C)C[C@H]3O)c2o1`, the inhibition in assay [1] came out at 0%; in assay [2] it was 6%. In addition, the inhibition of growth at 10 µM in assay [3] turned out to be 26%; in assay [4], 22%; in assay [5], 16%; in assay [6], 23%; in assay [7], 21%.

For `Cc1cc(=O)c2c(O)c(CN3CCN(C)CC3)c(O)c([C@H]3CCN(C)C[C@H]3O)c2o1`, the inhibition in assay [1] was 0%; in assay [2], 2%. Also, the inhibition of growth at 10 µM in assay [3] came to 15%; in assay [4], 0%; in assay [5], 6%; in assay [6], 10%; in assay [7], 30%.

Turning to `Cc1cc(=O)c2c(O)cc(OCc3ccc([N+](=O)[O-])cc3)c([C@H]3CCN(C)C[C@H]3O)c2o1`, the inhibition in assay [1] came out at 0%; in assay [2] it was 5%. Moreover, the inhibition of growth at 10 µM in assay [3] worked out at 14%; in assay [4], 23%; in assay [5] it was 12%; in assay [6], 39%; in assay [7], 14%.

`Cc1cc(=O)c2c(O)c(CN3CCN(C(=O)OC(C)(C)C)CC3)c(O)c([C@H]3CCN(C)C[C@H]3O)c2o1`: the inhibition in assay [1] was 2%; in assay [2], 0%. Besides, the inhibition of growth at 10 µM in assay [3] was found to be 13%; in assay [4] it was 1%; in assay [5], 6%; in assay [6], 16%; in assay [7] it was 21%.

With `Cc1oc2c([C@H]3CCN(C)C[C@H]3O)c(O)cc(O)c2c(=O)c1C(O)c1c(Cl)cccc1Cl` (some centres undefined), the inhibition in assay [1] and in assay [2] was 0% in each case. For the same compound, the inhibition of growth at 10 µM turned out to be 14% in assay [3]; 0% in assay [4]; 0% in assay [5]; 33% in assay [6]; 24% in assay [7].

Regarding `Cc1cc(=O)c2c(O)c(CN3CCOCC3)c(O)c([C@H]3CCN(C)C[C@H]3O)c2o1`, the inhibition in assay [1] and in assay [2] was 0% throughout. In addition, the inhibition of growth at 10 µM in assay [3] was 8%; in assay [4], 21%; in assay [5], 4%; in assay [6], 22%; in assay [7], 11%.

For `Cc1cc(=O)c2c(O)c(CN3CC(O)CC3C(=O)O)c(O)c([C@H]3CCN(C)C[C@H]3O)c2o1` (some centres undefined), the inhibition in assay [1] is 10%; in assay [2], 8%. For the same compound, the inhibition of growth at 10 µM in assay [3] came to 28%; in assay [4], 0%; in assay [5], 23%; in assay [6] it was 25%; in assay [7] it was 19%.

On to `Cc1oc2c([C@H]3CCN(C)C[C@H]3O)c(O)cc(O)c2c(=O)c1C(O)c1csc([N+](=O)[O-])c1` (some centres undefined), for which the inhibition in assay [1] turned out to be 7%; in assay [2], 0%. Further, the inhibition of growth at 10 µM is 45% in assay [3]; 0% in assay [4]; 41% in assay [5]; 20% in assay [6]; 3% in assay [7].
